Bioassay records as filed in PubChem BioAssay.
KCNQ1 block: inhibitors of human KCNQ1 channel, primary screen, cell-based, thallium flux, high-throughput; 310,000 tested, 1.3% active; B-score at 10 µM; CHO-K1 KCNQ1, FluxOR thallium flux fluorescence; hits give high values; AID 2642, 2010;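 active = compounds whose thallium flux B-score, printed positive for inhibition, exceeds three library SD while starting fluorescence stays within three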;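 note: channel opened by potassium depolarization with thallium stimulus after 20 min compound exposure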
KCNK3 block: human KCNK3 channel inhibitors, primary screen, CHO cells, FluxOR thallium flux, B-score | 340,000 tested, 0.84% active | AID 602410, 2012 | B-score at 10 µM | FluxOR fluorescence; hits give low values;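 active = B-score under library mean minus 4 SD, starting fluorescence ratio at most library mean plus 5 SD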;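 note: more negative B-score means stronger inhibition of thallium flux through KCNK3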
Target sequence (O14649 whole entry, looked up): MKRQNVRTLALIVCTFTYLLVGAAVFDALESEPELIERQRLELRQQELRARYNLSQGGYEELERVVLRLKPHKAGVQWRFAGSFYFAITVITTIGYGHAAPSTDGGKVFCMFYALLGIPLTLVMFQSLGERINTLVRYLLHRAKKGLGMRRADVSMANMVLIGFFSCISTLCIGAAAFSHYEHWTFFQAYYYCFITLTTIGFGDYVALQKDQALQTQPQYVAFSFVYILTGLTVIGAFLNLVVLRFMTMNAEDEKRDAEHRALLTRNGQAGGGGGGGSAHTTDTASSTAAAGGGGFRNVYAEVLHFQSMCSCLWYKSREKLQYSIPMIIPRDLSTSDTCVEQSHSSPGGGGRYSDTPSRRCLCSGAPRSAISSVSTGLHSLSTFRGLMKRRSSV
Kir21 inh: inhibitors of mouse Kir2.1 inward-rectifier potassium channel; Inward rectifier potassium channel 2 (Mus musculus), P35561; HEK293-Kir2.1, FluxOR thallium flux fluorescence; hits give low values; B-score at 10 µM; 310,000 tested, 0.85% active; AID 1672, 2009;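 active = fluorescence ratio B-score at or below minus 3 SD of library scores, with starting-brightness B-score within 2 SD, cut at about -4.2 in these data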;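 note: channel flux triggered by added potassium and thallium sulfate stimulus; B-score of peak minus minimum fluorescence over baseline after thallium stimulus; more negative B-score means stronger Kir2.1 block with less thallium influx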
KCNK9 inh-1: KCNK9 potassium channel inhibitors, primary screen, HEK293 cells, thallium flux. Potassium channel subfamily K member 9 (Homo sapiens), Q9NPC2. FluxOR thallium flux fluorescence; hits give low values. B-score at 10 µM. 310,000 tested, 1.2% active;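 active = ratio B-score over 3 SD below the library mean, with starting fluorescence within 5 SD of its mean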;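 note: negative B-score means less thallium flux so channel inhibition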
hERG protect: hERG rescue from dofetilide block, primary screen, cell-based, CHO-hERG, FluxOR thallium flux, dofetilide IC70; dofetilide IC70 present; activation (rescue from dofetilide block), less the hit threshold, % at 10 µM; 310,000 tested, 0.51% active; AID 1511, 2009;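 active = activation above the mean of controls blocked by dofetilide plus 5 SD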;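 note: thallium influx through hERG after potassium depolarization seen as dye fluorescence rise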
KCNQ1 pot: potentiators or activators of KCNQ1 channel, primary screen, cell-based, thallium flux, high-throughput; Potassium voltage-gated channel subfamily KQT member 1 (Homo sapiens), P51787; CHO-K1 KCNQ1, thallium flux FluxOR fluorescence; hits give high values; B-score at 10 µM; 310,000 tested, 0.35% active;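 active = fluorescence ratio B-score, a plate-corrected score, at least three library SD, with initial intensity B-score within 5 SD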
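assay system = CHO-K1 cells stably expressing KCNQ1 | medium = assay buffer, equal DMSO in all wells | timing = 37 °C overnight plating, 90-min dark dye load, 20-min compound pretreatment | measured by = kinetic FluxOR thallium fluorescence, 10-s 1-Hz baseline, 110-s post-stimulus read | measure = fluorescence change relative to baseline, converted to B score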
hERG ctr: hERG channel inhibition, counter-screen for Kir2.1 inhibitor project, cell-based, thallium flux. shares compounds with Kir21 inh. hERG-expressing cells. inhibition, % at 10 µM. 320 tested, 20% active;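 note: host cells are CHO cells stably expressing hERG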
KCNK9 inh-2: KCNK9 channel inhibition, selectivity assay for Kir2.1 inhibitor project, cell-based | shares compounds with Kir21 inh | KCNK9-expressing cells, ion flux inhibition | inhibition, % at 10 µM | 320 tested, 5% active | AID 2329, 2010
Kir21 ephys inh: mouse Kir2.1 channel blockers, Kir2.1 inhibitor project, cell-based, secondary, automated electrophysiology | 320 tested, 71% active | AID 463252, 2010 | shares compounds with Kir21 inh | inhibition, % at 25 µM | Kir2.1 cells, automated patch-clamp current inhibition
* = called active by the depositor. Compounds with a hit are over-represented: about 3.7% of the library has one in this group of screens. Unless noted, the rule behind the calls is not given here.

`O=S(=O)(NCc1cc(-c2ccccc2)no1)c1ccccc1Cl` gave KCNQ1 block inactive, KCNK3 block inactive, Kir21 inh 1, KCNK9 inh-1 inactive, hERG protect -11 and KCNQ1 pot inactive.
c1ccc(Cn2c(SCc3nc4ccccc4s3)nnc2-c2ccco2)cc1 was read as KCNQ1 block inactive, KCNK3 block inactive, Kir21 inh -7*, KCNK9 inh-1 inactive, hERG protect -21, KCNQ1 pot inactive, hERG ctr inactive, KCNK9 inh-2 inactive and Kir21 ephys inh 13%*.
Screening O=C(Nc1sc2c(c1C(=O)NCC(O)CO)CCCC2)c1ccccc1 (stereo not drawn) returned KCNQ1 block inactive, KCNK3 block inactive, Kir21 inh 0.29, KCNK9 inh-1 inactive, hERG protect -1 and KCNQ1 pot inactive.
`COC(=O)C1=C(C)N=C2SCCC(=O)N2C1c1ccc(OC(=O)c2ccco2)cc1` (stereo not drawn) gave KCNQ1 block inactive, KCNK3 block inactive, Kir21 inh -7.2*, KCNK9 inh-1 inactive, hERG protect -5, KCNQ1 pot inactive, hERG ctr inactive, KCNK9 inh-2 inactive and Kir21 ephys inh inactive.
CCN(c1cccc(C)c1)S(=O)(=O)c1ccc2c(c1)NC(=O)CS2 was read as KCNQ1 block inactive, KCNK3 block inactive, Kir21 inh -5.9*, KCNK9 inh-1 inactive, hERG protect -9, KCNQ1 pot inactive, hERG ctr inactive, KCNK9 inh-2 inactive and Kir21 ephys inh inactive.
Screening COc1cccc(OC)c1C(=O)Nc1ccc(N2CCCC2)cc1 returned KCNQ1 block inactive, KCNK3 block inactive, Kir21 inh 3, KCNK9 inh-1 inactive, hERG protect -5, KCNQ1 pot inactive, hERG ctr inactive, KCNK9 inh-2 inactive and Kir21 ephys inh inactive.
For CCOC(=O)c1cccc(Nc2ncnc3ccc(C)cc23)c1 the results were KCNQ1 block inactive, KCNK3 block inactive, Kir21 inh -6*, KCNK9 inh-1 inactive, hERG protect -10, KCNQ1 pot inactive, hERG ctr inactive, KCNK9 inh-2 inactive and Kir21 ephys inh 32%*.
Screening COc1ccc(CNCc2cccc3ccccc23)cc1 returned KCNQ1 block inactive, KCNK3 block inactive, KCNK9 inh-1 inactive, hERG protect 0, KCNQ1 pot inactive, hERG ctr inactive and KCNK9 inh-2 inactive.
Screening CCC(=O)OCc1c(C(F)(F)F)nn(C)c1Sc1ccc(F)cc1 returned KCNQ1 block inactive, KCNK3 block inactive, Kir21 inh -8.4*, KCNK9 inh-1 inactive, hERG protect -20, KCNQ1 pot inactive, hERG ctr inactive, KCNK9 inh-2 inactive and Kir21 ephys inh 31%*.
`NNC(=O)c1cc2nc(-c3cccs3)cc(C(F)(F)F)n2n1` gave KCNQ1 block inactive, KCNK3 block inactive, Kir21 inh 1.2, KCNK9 inh-1 inactive, hERG protect -6 and KCNQ1 pot inactive.
For O=C(Nc1ccc(OC(F)F)cc1)c1cc(S(=O)(=O)N2CCCCC2)ccc1N1CCOCC1 the results were KCNK3 block inactive.
Screening CC(C)(C)OC(=O)NCCc1nnc(SCc2ccc(Cl)cc2)o1 returned KCNQ1 block inactive, KCNK3 block inactive, Kir21 inh -16*, KCNK9 inh-1 inactive, hERG protect -18, KCNQ1 pot inactive, hERG ctr inactive, KCNK9 inh-2 inactive and Kir21 ephys inh 74%*.
Screening CN(C)CCN(Cc1ccccc1)C(=O)[C@H](Cc1ccccc1)N1C(=O)c2ccccc2C1=O returned KCNQ1 block inactive, KCNK3 block inactive, Kir21 inh -6*, KCNK9 inh-1 inactive, hERG protect -7, KCNQ1 pot inactive, hERG ctr inactive, KCNK9 inh-2 inactive and Kir21 ephys inh inactive.
Screening C=CCNCCOc1c(C)cc(C)cc1Cl returned KCNQ1 block inactive, KCNK3 block inactive, Kir21 inh -2, KCNK9 inh-1 inactive, hERG protect -8 and KCNQ1 pot inactive.
Screening Cc1cc(S(=O)(=O)Nc2cc(C)c(O)c(C)c2)c(C)s1 returned KCNQ1 block inactive, KCNK3 block inactive, Kir21 inh -6.7*, KCNK9 inh-1 inactive, hERG protect -3, KCNQ1 pot inactive, hERG ctr inactive, KCNK9 inh-2 inactive and Kir21 ephys inh 18%*.
Screening CC(C)c1ccc(NC(=O)Cn2ncn3c(cc4ccccc43)c2=O)cc1 returned KCNQ1 block inactive, KCNK3 block inactive, Kir21 inh 1.1, KCNK9 inh-1 inactive, hERG protect -11 and KCNQ1 pot inactive.
Cc1ccc2nc(NCc3ccccc3)[nH]c2c1 was read as KCNQ1 block inactive, KCNK3 block inactive, Kir21 inh -10*, KCNK9 inh-1 inactive, hERG protect -21, KCNQ1 pot inactive, hERG ctr inactive, KCNK9 inh-2 31%* and Kir21 ephys inh 72%*.
`CC(O)CNCCCOc1cccc(Oc2ccccc2)c1` (stereo not drawn) gave KCNQ1 block inactive, KCNK3 block inactive, Kir21 inh -7.6*, KCNK9 inh-1 inactive, hERG protect -5, KCNQ1 pot inactive, hERG ctr inactive, KCNK9 inh-2 inactive and Kir21 ephys inh 77%*.
`CCOC(=O)C(CCCCOc1cccc(CC)c1)C(=O)OCC` gave KCNQ1 block inactive, KCNK3 block inactive, Kir21 inh -2.3, KCNK9 inh-1 inactive, hERG protect -13 and KCNQ1 pot inactive.
